Source: PubChem (several laboratories)
FAS TE block: FAS thioesterase domain inhibitors, primary screen, biochemical, fluorescence intensity, uHTS; recombinant FAS-TE, OMFH fluorogenic substrate, fluorescence endpoint; inhibition, % at 15 µM; 360,000 compounds, 0.67% hits; AID 602261, 2012;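 active = compounds whose normalised, plate-corrected inhibition of enzyme fluorescence in the single-dose primary screen is 50% or more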
Arrestin-AP2 inh: inhibitors of beta-arrestin/AP2 binding, primary screen, biochemical, GPCR trafficking, flow cytometry. 340,000 compounds, 0.31% hits. beta-arrestin 1 C-terminal peptide binding to AP2 beta2-adaptin appendage (human). AID 504490, 2011. FITC-arrestin peptide / GST-AP2 beads; AP2 beta2 appendage carries R879A mutation. inhibition, % at 10 µM;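 active = inhibition above a set limit, near 3 SD of compounds lacking own fluorescence, cut at about 54% in these data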
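Test system: GST-tagged AP2 beta2-adaptin appendage (R879A) on 4 µm glutathione beads; also added: fluorescein-tagged arrestin peptide at 50 nM final; timing: 12 min plus 1 h, RT; signal: flow cytometry, FL1 (488/535 nm); read-out: percent drop in bead-associated FITC signal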
ADAM10 inh: human ADAM10 inhibitors, primary screen, biochemical, QFRET, HTS; Disintegrin and metalloproteinase domain-containing protein 10 (Homo sapiens), O14672; 370,000 compounds, 0.62% hits; AID 720582, 2013; recombinant ADAM10, EDANS/DABCYL FRET peptide cleavage, 3 h; inhibition, % at 7 µM;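 active = inhibition above a per-campaign cutoff equal to the mean of compounds falling between control-based bounds plus 3 SD, cut at about 20% in these data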
Target sequence (O14672 214-748 limits assumed): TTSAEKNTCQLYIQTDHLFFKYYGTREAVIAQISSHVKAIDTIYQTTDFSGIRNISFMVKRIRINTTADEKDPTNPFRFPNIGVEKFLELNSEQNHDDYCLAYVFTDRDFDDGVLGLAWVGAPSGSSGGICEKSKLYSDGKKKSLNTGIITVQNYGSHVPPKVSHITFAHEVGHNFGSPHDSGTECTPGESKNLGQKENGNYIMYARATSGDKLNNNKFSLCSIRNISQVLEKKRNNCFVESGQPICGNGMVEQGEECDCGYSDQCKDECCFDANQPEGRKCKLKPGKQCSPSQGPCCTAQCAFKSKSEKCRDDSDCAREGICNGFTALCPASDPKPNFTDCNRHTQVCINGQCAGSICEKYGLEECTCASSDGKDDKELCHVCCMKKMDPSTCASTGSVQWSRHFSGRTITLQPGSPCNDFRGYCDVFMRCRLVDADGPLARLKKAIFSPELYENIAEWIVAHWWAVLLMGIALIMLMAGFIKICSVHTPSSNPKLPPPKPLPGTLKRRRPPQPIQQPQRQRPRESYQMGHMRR
CaV13 ICDI inh: Primary screen for inhibitors of IQ motif and Ca2+-dependent inactivation inhibitor domain binding in CACNA1D, Förster resonance energy transfer in living cells, …; 340,000 compounds, 0.098% hits; AID 743397; HEK cells, CFP/YFP FRET ICDI-IQ, plate reader, 10 min; percent FRET-ratio fall versus neutral wells; inhibition, % at 12.3 µM;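 active = mean replicate inhibition of at least 30% and at least 1% of replicates passing that level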
ADAM17 inh: ADAM17 inhibitors, primary screen, biochemical, QFRET | inhibition, % at 6.95 µM | 370,000 compounds, 0.83% hits | recombinant ADAM17, EDANS/DABCYL FRET peptide cleavage | Disintegrin and metalloproteinase domain-containing protein 17 (Homo sapiens), P78536;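 active = inhibition above the mean of compounds lying between control limits plus 3 SD, set per campaign, cut at about 8.5% in these data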
CendR NRP1 mod: modulators of CendR peptide binding to NRP-1, primary screen, biochemical, fluorescence polarization, uHTS; 360,000 compounds, 0.85% hits; Neuropilin-1 (Homo sapiens), O14786; inhibition, % at 25 µM; FAM-RPARPAR peptide binding to NRP-1; AID 602438, 2012;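 active = inhibition or corrected inhibition above about 18%, plus a signal ratio from 0.5 to 1.5, limit read from the data, passing the limit was not always enough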
Of the large screens only hits and unclear results are named; the others gave an inactive call. The list is not random: actives were taken first. Their share in the collection is about 2.9%.

O=C(c1cccs1)N1CC=C(c2ccccc2)CC1	CendR NRP1 mod 17
CCCN(CCC)S(=O)(=O)c1ccc(C(=O)Nc2nnc(-c3cc(OC)cc(OC)c3)o2)cc1	CendR NRP1 mod 25 (no result: ADAM10 inh, CaV13 ICDI inh, ADAM17 inh)
CN(C)CCNc1ncnc2c1ncn2[C@H]1CN(Cc2ccco2)C[C@@H](CO)O1	none (no result: Arrestin-AP2 inh, ADAM10 inh, CaV13 ICDI inh, ADAM17 inh)
C=CCC1(CC=C)CCCN1C(=O)c1cc(COc2cccc(OC)c2)on1	CendR NRP1 mod 21
CCOC(=O)[C@H]1[C@H]2COc3ccccc3[C@@H]2N2C(=O)c3cc(Cl)ccc3NC(=O)[C@@]12C	CendR NRP1 mod 23.3
O=C(Cc1ccc(Cl)cc1)NNC(=S)NC(=O)c1cccs1	CendR NRP1 mod 37
O=C(CSc1nnc(-c2cnccn2)n1-c1ccccc1)c1ccccc1Br	none (no result: FAS TE block, Arrestin-AP2 inh, CaV13 ICDI inh, CendR NRP1 mod)
COc1cccc(N2CCN(C(=O)COc3cc(=O)n(C)c4ccccc34)CC2)c1	none (no result: FAS TE block, Arrestin-AP2 inh, CaV13 ICDI inh, CendR NRP1 mod)
CN(c1ccc(OCC(=O)OCC(=O)Nc2ccc([N+](=O)[O-])cc2)cc1)S(=O)(=O)c1cccs1	CendR NRP1 mod 32
Cn1c(=O)c2nc(NCc3ccccc3)sc2n(C)c1=O	none
CCCN(C(=O)CSCc1ccc(Cl)cc1)c1c(N)n(Cc2ccccc2)c(=O)[nH]c1=O	CendR NRP1 mod 27
COc1cccc(Cn2cc(COC(=O)NCCc3c[nH]c4ccccc34)nn2)c1	none (no result: FAS TE block, Arrestin-AP2 inh, CaV13 ICDI inh, CendR NRP1 mod)
CCOC(=O)N1CCN(S(=O)(=O)c2ccc(C(=O)NNc3nc4c(C)cccc4s3)cc2)CC1	none
CC(=O)NC(Cc1ccc(F)c(F)c1)C(=O)NC1CCN(C(=O)c2ccc(Cl)cc2)CC1 (stereo not given)	none
COCCNc1nc(-c2cc(-c3ccccc3)on2)cc(C(C)C)n1	CendR NRP1 mod 26
CCC/C=C/c1ccc(CN2C(C(C)C)C(=O)N(Cc3cn(CC4CCCCC4)nn3)CCS2(=O)=O)cc1 (stereo not given)	none (no result: Arrestin-AP2 inh)
O=c1oc2c(O)cccc2cc1-c1nc2ccccc2[nH]1	CaV13 ICDI inh 33.7
Cc1cc(S(=O)(=O)Nc2ccc(C(=O)N3CC(C)OC(C)C3)cc2)ccc1F (stereo not given)	none
CCNC(=O)C1CCCN(C(=O)Cc2ccc3ccccc3c2)CC1 (stereo not given)	none (no result: Arrestin-AP2 inh)
COc1ccc(S(=O)(=O)Cc2ccc(C(=O)N3CCN(Cc4ccccc4)CC3)o2)cc1	CaV13 ICDI inh 58
NC(=O)CC(NC(=O)OCc1ccccc1)C(=O)O (stereo not given)	CendR NRP1 mod 31
Cc1cc(N2CCN(C(c3ccccc3)c3ccccc3)CC2)n2ncnc2n1	FAS TE block 54
CCCCOc1ccc(C(=O)N/C(=C/C=C/c2ccccc2)C(=O)O)cc1	CendR NRP1 mod 21
FC(F)(F)c1ccccc1Cn1ccc2ccc(-c3ccc4ccn(Cc5ccccc5C(F)(F)F)c4c3)cc21	none (no result: FAS TE block, Arrestin-AP2 inh, CaV13 ICDI inh, CendR NRP1 mod)
COC(=O)[C@@]12CCCCC=C1N(CCc1ccc(Cl)cc1)C(=O)[C@H]2CC(=O)NCC12CC3CC(CC(C3)C1)C2	none (no result: FAS TE block, Arrestin-AP2 inh, CaV13 ICDI inh, CendR NRP1 mod)
COc1ccc(Cl)cc1Cn1c(C)c(C(=O)NCc2cccc(Cl)c2)sc1=O	ADAM17 inh 10 (no result: Arrestin-AP2 inh)
COc1cc(CC(=O)OCC(=O)N2C(C)CCCC2C)cc(OC)c1OC (stereo not given)	CendR NRP1 mod 26
Cc1ccc2cc(CN(CCCN(C)C)C(=O)NCc3ccccc3)c(=O)[nH]c2c1C	CendR NRP1 mod 38 (no result: CaV13 ICDI inh)
COc1ccc(C(C)(C)C)cc1NC(=O)CCc1c(C)noc1C	CendR NRP1 mod 28
CN1CCN(C(=O)c2cccc3c(-c4ccc(F)c(F)c4)coc23)CC1	none (no result: Arrestin-AP2 inh, ADAM10 inh, CaV13 ICDI inh, ADAM17 inh)
COc1cc(CC(=O)OCC(=O)N2CCCCC2C)cc(OC)c1OC (stereo not given)	none
N#C/C(=N/Nc1ccc([N+](=O)[O-])cc1)C(=N)N1CCCCC1	none
CCNC(=O)C1(C)CCCN1C(=O)c1ccc2c(c1)OCO2 (stereo not given)	none (no result: Arrestin-AP2 inh)
CC(=O)N1CCN(C(=S)c2ccc([N+](=O)[O-])cc2)CC1	CendR NRP1 mod 18
CC1=Nc2ccccc2N=C(NC(=O)CSC(=S)N2CCN(C)CC2)C1c1ccccc1 (stereo not given)	none
CCOc1cc(CNS(=O)(=O)c2cn(C)cn2)cc(OCC)c1OCC	CendR NRP1 mod 22
COc1ccc(NC(=O)COC(=O)[C@@H]2CCCN2C(=O)c2cccs2)cc1	CendR NRP1 mod 29
CC1CCN(Cc2ccc(NC(=O)CC3Oc4ccccc4NC3=O)cc2)CC1 (stereo not given)	CaV13 ICDI inh 52
O=C(/C=C/c1ccccc1)c1ccccn1	CendR NRP1 mod 36.7
O=c1c(-c2ccc(O)cc2)coc2c([C@@H]3O[C@H](CO)[C@@H](O)[C@H](O)[C@H]3O)c(O)ccc12	CendR NRP1 mod 24
CC(=O)c1ccc(S(=O)(=O)N2CCN(C(=O)C(=O)c3cccc(C(F)(F)F)c3)CC2)cc1	none (no result: FAS TE block, Arrestin-AP2 inh, CendR NRP1 mod)
COC(=O)[C@H](C(C)C)N(CCCc1cn(Cc2ccc(C)cc2)nn1)S(=O)(=O)c1ccc(F)cc1Br	none (no result: FAS TE block, Arrestin-AP2 inh, CaV13 ICDI inh, CendR NRP1 mod)
C=CC[C@H](CC(=O)N(CCO)Cc1ccccc1)C(=O)N[C@H](COC(=O)[C@H](CC=C)CC(=O)OC(C)(C)C)Cc1c[nH]c2ccccc12	none
NNc1ncnc2c1cnn2-c1ccccc1	CendR NRP1 mod 28 (no result: CaV13 ICDI inh)
CNC(=O)c1ccccc1Sc1ccccc1C#N	CendR NRP1 mod 32
Cc1ccc2oc(=O)n(CCOc3ccccc3C)c2c1	CendR NRP1 mod 38
CC1=Nc2ccccc2N=C(NC(=O)CSC(=S)N2CCCCC2)C1c1ccccc1 (stereo not given)	CendR NRP1 mod 37
Cn1cnc([N+](=O)[O-])c1S(=O)(=O)Oc1cccc2ccccc12	FAS TE block 66
C=CC[C@@H](CC(=O)N[C@@H](CO)Cc1ccccc1)C(=O)N[C@H](COC(=O)[C@@H](CC=C)Cc1ccc(F)cc1)Cc1c[nH]c2ccccc12	none
